OXTR potentiator – potentiates the human oxytocin receptor response | P30559 | CHO-OTR cells, Fluo-8 calcium fluorescence, potentiator mode; 0% = oxytocin EC15, 100% = EC100 | activation, % at 3 µM | 0.061% of 320,000 active;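 active means activation above that plate's cutoff, the mean activation of tested compounds plus 3 SD, cut at about 6.6% in these data, passing the limit was not always enough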;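 further: 100% uses oxytocin at 75 nM as the full agonist control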
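Measured by – Fluo-8 calcium dye fluorescence · Test system – human OTR in CHO cells · Dosing – one concentration, 3.0 µM compound · Controls – EC15 oxytocin alone as 0%, 75 nM oxytocin as 100% · Evaluation – normalized max/min fluorescence ratio, % activation · Timing – 6 min pre-incubation, 100 s read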
TRPML3 ag – activates the human TRPML3 channel. AID 1448. HEK293 TRPML3-YFP, Fluo-8 calcium fluorescence; 100% = the carbachol control signal. activation, % at 3 µM. 0.29% of 220,000 active;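 active means activation above its plate's cutoff, the mean activation of the plate's test wells plus 3 SD, cut at about 12% in these data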;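 further: 0% = DMSO only wells and 100% = carbachol wells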
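system = HEK293 cells stably carrying human TRPML3-YFP | doses = one concentration, 3 µM nominal, 0.3% DMSO | timing = dye loading 1 h 37 °C then 30 min ambient, 125 s read | detection = Fluo-8 calcium dye fluorescence, ex 470-495, em 515-575 nm | benchmarks = high control carbachol 87 µM, low control DMSO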
TRPN1 ag – agonists of zebrafish TRPN1 channel; HEK293 zebrafish TRPN1-YFP, Fluo-8 calcium fluorescence; 100% = response to 87 µM carbachol; activation, % at 3 µM; 0.18% of 220,000 active; AID 1424;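 active means activation above its plate's cutoff, the mean activation of test wells on that plate plus 3 SD, cut at about 19% in these data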;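 further: 0% = DMSO alone and 100% = 87 µM carbachol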
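Assay system: Zebrafish TRPN1-YFP in HEK293 cells | Incubation: Dye loading 1 h at 37 °C, then 30 min room temperature | Measured by: Kinetic Fluo-8 fluorescence, ex 470-495, em 515-575 nm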
OXTR ag – agonists of human oxytocin receptor. CHO-OTR cells, Fluo-8 calcium fluorescence; normalized: DMSO 0%, oxytocin 100%. activation, % at 3 µM. 0.32% of 320,000 active;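 active means activation above the mean of all tested compounds plus 3 SD, cutoff set per screening run, cut at about 20% in these data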;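 further: peak over basal fluorescence ratio from a 100 s FLIPR kinetic read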
V1R ag counter – V1a receptor agonism, counter-screen for OXTR agonists. P37288. CHO-V1R cells, Fluo-8 calcium fluorescence, agonist mode; 0% DMSO, 100% 3 nM vasopressin. activation, % at 3 µM. 0.25% of 320,000 active. AID 2797;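 active means activation above the mean activation of all tested compounds plus 3 SD, per screening run, cut at about 20% in these data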;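 further: signal is peak over basal fluorescence ratio across a 100 second FLIPR read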
Target sequence (P37288 whole entry, looked up): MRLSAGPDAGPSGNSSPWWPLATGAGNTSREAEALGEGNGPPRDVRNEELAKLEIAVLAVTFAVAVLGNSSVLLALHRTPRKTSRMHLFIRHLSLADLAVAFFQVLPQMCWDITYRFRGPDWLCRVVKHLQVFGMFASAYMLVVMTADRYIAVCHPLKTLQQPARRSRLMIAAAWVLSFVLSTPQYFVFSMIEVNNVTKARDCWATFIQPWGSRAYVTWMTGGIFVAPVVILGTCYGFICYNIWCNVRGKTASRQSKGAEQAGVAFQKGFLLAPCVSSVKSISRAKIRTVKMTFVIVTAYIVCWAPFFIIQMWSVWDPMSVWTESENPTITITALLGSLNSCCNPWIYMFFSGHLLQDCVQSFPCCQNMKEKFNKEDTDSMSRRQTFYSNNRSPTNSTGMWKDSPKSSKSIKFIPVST
The depositor's hits bear a star; / = not tested or not shown. Rows were chosen to be rich in hits. Some 0.58% of all compounds tested hit in one or more screens of this group.

SMILES	OXTR potentiator	TRPML3 ag	TRPN1 ag	OXTR ag	V1R ag counter
O=C1c2cccc3c(N4CCCCC4)ccc(c23)C(=O)N1c1ccccn1	-30	6	7	42*	40*
O=C1c2ccccc2S(=O)(=O)c2cc(C(=O)N(c3ccccn3)c3ccccn3)ccc21	-11	76*	35*	88*	89*
O=C(NCCCN1CCCCCC1)C1CC(=O)N(CCc2ccccc2)C1 (stereo unspecified)	-5	0	-1	-1	0
O=C(NC1CCCCCC1)C(=S)NCCc1ccccc1	-14	-1	1	-2	1
COC(CNC(=O)c1ccc2c3c(onc13)-c1ccccc1C2=O)OC	-3	18*	27*	20	8
COC(=O)c1cccc(NC(=O)NC(=O)c2ccccc2Cl)c1	-10	0	2	-1	-1
N#CC1=C(N)OC2=C(CC/C2=C\c2ccccc2)C1c1ccccc1 (stereo unspecified)	-19	3	7	28*	26*
CCCCc1cc(O)c(CCCC)c(O)c1	-25	36*	52*	86*	81*
Cc1cccc(Cc2cnc(N3C(=N)SC(C)C3=O)s2)c1 (stereo unspecified)	-6	2	1	-1	0
CN(C)/C=N/c1cc(=O)[nH]c(=O)n1CC1CC1	8	1	0	1	0
CCc1ccc(-c2nc(CN3CCC(C(=O)N4CCN(c5ccccn5)CC4)CC3)c(C)o2)cc1	-11	1	0	17	14
CCOc1cccc(-c2c(C(=O)N/N=C/c3sccc3C)nnn2-c2nonc2N)c1	-1	/	/	2	1
O=[N+]([O-])c1ccc(-c2nn(-c3ccccc3)cc2/C=N/n2c(-c3ccncc3)n[nH]c2=S)cc1	-6	1	1	1	0
COc1cccc(NC(=O)CN(C)C(=O)CC2CC3CCC2C3)c1 (stereo unspecified)	-11	/	/	-2	2
O=C(COC(=O)c1ccccc1)Nc1ncc([N+](=O)[O-])s1	-10	/	/	11	7
Nc1nonc1-n1nnc(C(=O)N/N=C/c2cccs2)c1-c1ccc2c(c1)OCO2	-12	/	/	35*	52*
O=C(NC(=S)NNC(=O)c1ccccc1O)c1ccc(F)cc1	-26	/	/	34*	32*
CCCC1(c2ccccc2)NC(=O)N(CC(=O)NCc2ccc(C)cc2)C1=O (stereo unspecified)	-19	/	/	0	1
COc1cc(-c2nc(=S)[nH][nH]2)cc(OC)c1OC	-6	0	1	-1	-1
CNc1nc(Cl)c(SC)c(NCc2ccc(F)cc2)n1	-18	/	/	-2	6
CCCOc1ccc(C(=O)NNC(=S)NC(=O)c2ccccc2)cc1	-27	/	/	101*	115*
O=C(COC(=O)c1ccc(NC(=O)C2CC=CCC2C(=O)O)cc1)c1ccccc1 (stereo unspecified)	-1	/	/	1	0
N#CCc1ccc(NC(=O)c2cc(S(=O)(=O)N3CCOCC3)ccc2Cl)cc1	-10	/	/	2	5
CCOC(=O)CC1C(=O)NCCN1c1nc2ccc(C)cn2c(=O)c1/C=C1\SC(=S)N(C(C)CC)C1=O (stereo unspecified)	-13	2	20*	15	11
CC(=O)Nc1ccc(N(CC(=O)NC2CCCCC2)C(=O)Cn2nnc(-c3ccccc3)n2)cc1	1	/	/	1	0
SMILES	OXTR potentiator	TRPML3 ag	TRPN1 ag	OXTR ag	V1R ag counter
COc1ccc(C2(C)NC(=O)N(CC(=O)c3cc(C)n(C4CC4)c3C)C2=O)cc1 (stereo unspecified)	-16	/	/	49*	45*
CCOc1ccc(NS(=O)(=O)c2ccc(C(=O)NCc3ccccn3)cc2)cc1	-19	/	/	31*	27*
O=C(Nc1ccccc1)Nc1ccc(F)c([N+](=O)[O-])c1	-16	10	20*	14	10
CN(C)S(=O)(=O)c1ccc2c(c1)/C(=C/c1cc3c([nH]1)CCCC3)C(=O)N2	-12	/	/	35*	25*
O=C(NNC(=S)NC(=O)c1ccc(Br)cc1)c1ccc([N+](=O)[O-])cc1	-26	/	/	64*	63*
CCOC(=O)C1C(c2ccc3c(c2)OCO3)NC(=O)NC1(O)C(F)(F)F (stereo unspecified)	-12	1	28*	2	1
O=[N+]([O-])c1cc(S(=O)(=O)N2CCCCCC2)ccc1Cl	/	22*	-3	/	/
Cc1ccc(NS(=O)(=O)c2ccc(C(=O)NCC(c3ccco3)N(C)C)cc2)cc1 (stereo unspecified)	-16	/	/	27*	26*
CCOC(=O)C1CN(S(=O)(=O)c2ccc(C)cc2)CCN1S(=O)(=O)c1ccc(C)cc1 (stereo unspecified)	-4	0	21*	0	1
CCOC(=O)c1[nH]cnc1C(=O)Nc1cccc(OC)c1	-17	1	0	-1	1
Cc1cccn2c(=O)c(C=NCCO)c(Nc3ccc(Cl)cc3)nc12	-2	0	1	0	0
CC1=C/C(=N\OS(=O)(=O)c2ccccc2)C(C(C)C)=CC1=O	-5	35*	3	-2	-1
CCNc1c2c3c(cccc3n(C)c1=O)C(=O)c1ccccc1-2	-35	88*	195*	140*	181*
CCOC(=O)CC1C(=O)NCCN1c1nc2ccc(C)cn2c(=O)c1/C=C1\SC(=S)N(CC(C)C)C1=O (stereo unspecified)	-9	5	32*	18	13
COCc1nnc(SCC(=O)NCc2ccccc2)n1-c1ccccc1	-3	-1	25*	0	2
CCOc1ccccc1NC(=O)c1ccc2c(c1)C(=O)N(CC)C2=O	-3	/	/	0	0
CC(=O)c1cc2c(cc1NC(=O)CCc1c(C)nc3ncnn3c1C)OCO2	10	/	/	0	0
Cc1ccc2nc(N(CCCN(C)C)C(=O)CS(=O)(=O)c3ccccc3)sc2c1	-1	/	/	4	1
COC(=O)C1=C(C)N(Cc2ccccc2)C(=NCc2ccccc2)N[C@H]1c1ccccc1	-10	/	/	18	7
O=C(CC(O)CCc1ccccc1)c1ccc(O)cc1 (stereo unspecified)	-4	/	/	1	2
CC(=Nc1ccc(O)cc1)c1sc2ccccc2c1O	-12	2	2	8	7
Cc1ccc(S(=O)(=O)N(C)c2ccc(N)cc2)cc1	-16	0	0	0	0
CC(=O)OCCn1c2nc(=O)[nH]c(=O)c-2nc2cc(C)c(C)cc21	/	88*	142*	/	/
